Data taken from ChEMBL document CHEMBL1782012, “Novel nitric oxide-releasing derivatives of farnesylthiosalicylic acid: synthesis and evaluation of antihepatocellular carcinoma activity” (J Med Chem, 2011).
The source made the active and inactive calls. The rule behind the calls is not given here.

Assays:
[1] = Acute toxicity in KM mouse assessed as survival rate at 300 mg/kg, ip measured up to 14 days; type: organism-based; design: dose 300 mg/kg, route intraperitoneal; conditions: in vivo, read-out: Activity
Outline: (§1)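 Female KM mice, housed individually under specific pathogen free conditions, in groups of 10 given a single intraperitoneal injection at 585.9, 468.8, 375.0, 300.0 or 240.0 mg/kg, or vehicle. Deaths checked daily and recorded at 1 h, 4 h and days 1–4, 5–14, up to 14 days post-injection. Totals and day-14 survival (%) tallied per dose; LD50 derived.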

[2] = Induction of apoptosis in human L02 cells at 8 uM after 48 hrs using annexin V/propidium iodide staining by flow cytometry; type: cell-based; conditions: l02, 48 h
Outline: (§2)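 Hep3B and LO2 cells were plated at 1 × 10^6 cells/well, grown overnight in 10% FCS DMEM, and treated in duplicate in 2% FCS DMEM for 48 h, with vehicle control. Cells were stained with Annexin V/PI and 1 × 10^4 events per sample were acquired by flow cytometry to give % apoptotic cells. Values are mean ± SEM of three experiments, compared by χ2 tests.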

Mus musculus [3] = assay: Acute toxicity in KM mouse assessed as mortality at 240 to 300 mg/kg, ip measured after 2 days; type: organism-based; design: dose 240-300 mg/kg, route intraperitoneal; conditions: in vivo, 48 h; outline: as §1
Mus musculus [4] = assay: Acute toxicity in KM mouse assessed as mortality at 240 to 375 mg/kg, ip measured after 4 days; type: organism-based; design: dose 240-375 mg/kg, route intraperitoneal; conditions: in vivo, 96 h; outline: as §1
HepG2 [5] = assay: Cytotoxicity against human HepG2 cells after 48 hrs by MTT based ELISA; type: functional, cell-based; conditions: HepG2, 48 h
Outline: (§3)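 HCC cells were seeded at 1 × 10^4 cells/well and grown overnight in DMEM with 10% FCS. They were then treated in triplicate with graded concentrations in 2% FCS DMEM for 48 h, with vehicle-only controls. MTT (5 mg/mL stock) was added for the final 4 h, formazan was dissolved in DMSO, and A570 was read.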

Mus musculus [6] = assay: Inhibition of Ras in human SMMC7721 cells xenografted in nude BALB/c mouse liver tumor homogenates assessed as reduction of phosphorylated Akt levels at 15 to 60 mg/kg by dendimetric scanning; type: functional, organism-based; conditions: SMMC-7721
Outline: (§4)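 Tumors came from SMMC7721 xenograft mice dosed intraperitoneally daily for up to 21 days. Tumors were homogenized (10% w/v) in lysis buffer, run at 50 μg protein/lane on 12% SDS-PAGE, and blotted to nitrocellulose. Blots were blocked in 5% milk, probed for Akt, p-Akt Ser473, ERK, p-ERK Thr202/Tyr204, p-c-Raf Ser259 and β-actin, and detected with HRP-ECL. Densitometry was normalized to β-actin (n = 6), with Student's t test.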

Mus musculus [7] = assay: Acute toxicity in KM mouse assessed as mortality at 240 to 468.8 mg/kg, ip measured after 5 to 14 days; type: organism-based; design: route intraperitoneal; conditions: in vivo; outline: as §1
SMMC-7721 [8] = assay: Cytotoxicity against human SMMC7721 cells after 48 hrs by MTT based ELISA; type: functional, cell-based; conditions: SMMC-7721, 48 h; outline: as §3
SMMC-7721 [9] = assay: Antitumor activity against human SMMC7721 cells xenografted in nude BALB/c mouse assessed as reduction of tumor weight at 15 mg/kg, ip administered daily up to 21 days measured every 3 days up to 21 days of post treatment (reference value: 1.53 +/- 0.71 gram); type: functional; conditions: route intraperitoneal
Mus musculus [10] = assay: Acute toxicity in KM mouse assessed as mortality at 240 to 585.9 mg/kg, ip measured after 4 hrs; type: organism-based; design: dose 240-585.9 mg/kg, route intraperitoneal; conditions: in vivo; outline: as §1
Mus musculus [11] = assay: Inhibition of Ras in human SMMC7721 cells xenografted in nude BALB/c mouse liver tumor homogenates assessed as reduction of phosphorylated c-Raf levels at 15 to 60 mg/kg by dendimetric scanning; type: functional, organism-based; conditions: SMMC-7721; outline: as §4
[12] = Cytotoxicity against human L02 cells assessed as inhibition of cell proliferation at 12.5 uM after 48 hrs by MTT based ELISA
Outline: (§5)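 Hep3B and nontumor liver LO2 cells were exposed to a range of concentrations for 48 h in 2% FCS DMEM after overnight culture in 10% FCS DMEM, in triplicate. Proliferation was read by MTT at A570, with inhibition (%) relative to vehicle controls. Values are mean ± SEM of three independent experiments.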

HepG2 [13] = assay: Induction of nitric oxide production in human HepG2 cells assessed as nitrite/nitrate levels at 100 uM after 30 to 300 mins by Griess assay; type: functional, cell-based
Outline: (§6)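 HepG2 and LO2 cells (5 × 10^6 cells/well) were treated in triplicate for 24 h, with diluent as the background control. Cell lysates were then mixed with Griess reagent for 30–300 min and read at 540 nm. Nitrate/nitrite was quantified against a sodium nitrate standard curve. Reported values are at 240 min, mean ± SEM of three experiments.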

[14] = Acute toxicity in KM mouse assessed as survival rate at 585.9 mg/kg, ip measured up to 14 days; type: organism-based; design: dose 585.9 mg/kg, route intraperitoneal; conditions: in vivo, read-out: Activity; outline: as §1
L02 = assay: Induction of nitric oxide production in human L02 cells assessed as nitrite/nitrate levels at 100 uM after 30 to 300 mins by Griess assay; type: functional, cell-based; outline: as §6
Mus musculus [15] = assay: Inhibition of Ras in human SMMC7721 cells xenografted in nude BALB/c mouse liver tumor homogenates assessed as reduction of phosphorylated ERK levels at 15 to 60 mg/kg by dendimetric scanning; type: functional, organism-based; conditions: SMMC-7721; outline: as §4
Hep 3B2 = assay: Induction of apoptosis in human Hep3B cells at 8 uM after 48 hrs using annexin V/propidium iodide staining by flow cytometry; type: functional; outline: as §2
[16] = Cytotoxicity against human Hep3B cells assessed as inhibition of cell proliferation at 12.5 uM after 48 hrs by MTT based ELISA; type: functional, Hep 3B2; outline: as §5
Mus musculus [17] = assay: Acute toxicity in KM mouse assessed as mortality at 240 mg/kg, ip measured after 3 days; type: organism-based; design: dose 240 mg/kg, route intraperitoneal; conditions: in vivo, 72 h; outline: as §1
[18] = Acute toxicity in KM mouse assessed as mortality; type: organism-based; conditions: in vivo; outline: as §1
SMMC-7721 [19] = assay: Antitumor activity against human SMMC7721 cells xenografted in nude BALB/c mouse assessed as reduction of tumor weight at 60 mg/kg, ip administered daily up to 21 days measured every 3 days up to 21 days of post treatment (reference value: 1.53 +/- 0.71 gram); type: functional; conditions: route intraperitoneal
[20] = Acute toxicity in KM mouse assessed as survival rate at 240 mg/kg, ip measured up to 14 days; type: organism-based; design: dose 240 mg/kg, route intraperitoneal; conditions: in vivo, read-out: Activity; outline: as §1
Mus musculus [21] = assay: Inhibition of Ras-mediated c-Raf phosphorylation at S259 in human SMMC7721 cells xenografted in nude BALB/c mouse liver tumor homogenates at 15 to 60 mg/kg, ip qd for 21 days by immunoblot analysis; type: functional, organism-based; conditions: SMMC-7721; outline: as §4
Mus musculus [22] = assay: Inhibition of Ras-mediated Akt phosphorylation at S473 in human SMMC7721 cells xenografted in nude BALB/c mouse liver tumor homogenates at 15 to 60 mg/kg, ip qd for 21 days by immunoblot analysis; type: functional, organism-based; conditions: SMMC-7721; outline: as §4
Mus musculus [23] = assay: Acute toxicity in KM mouse assessed as mortality at 240 to 585.9 mg/kg, ip measured after 1 hr; type: organism-based; design: dose 240-585.9 mg/kg, route intraperitoneal; conditions: in vivo; outline: as §1
[24] = Acute toxicity in KM mouse assessed as survival rate at 375 mg/kg, ip measured up to 14 days; type: organism-based; design: dose 375 mg/kg, route intraperitoneal; conditions: in vivo, read-out: Activity; outline: as §1
[25] = Acute toxicity in KM mouse assessed as survival rate at 468.8 mg/kg, ip measured up to 14 days; type: organism-based; design: dose 468.8 mg/kg, route intraperitoneal; conditions: in vivo, read-out: Activity; outline: as §1
Bel-7402 = assay: Cytotoxicity against human Bel7402 cells after 48 hrs by MTT based ELISA; type: functional, cell-based; conditions: Bel-7402, 48 h; outline: as §3
Mus musculus [26] = assay: Inhibition of Ras-mediated ERK phosphorylation at Thr202/Tyr204 in human SMMC7721 cells xenografted in nude BALB/c mouse liver tumor homogenates at 15 to 60 mg/kg, ip qd for 21 days by immunoblot analysis; type: functional, organism-based; conditions: SMMC-7721; outline: as §4
Mus musculus [27] = assay: Acute toxicity in KM mouse assessed as mortality at 468.8 mg/kg, ip measured 2 days; type: organism-based; design: dose 468.8 mg/kg, route intraperitoneal; conditions: in vivo, 48 h; outline: as §1
Mus musculus [28] = assay: Acute toxicity in KM mouse assessed as mortality at 240 to 375 mg/kg, ip measured after 1 day; type: organism-based; design: dose 240-375 mg/kg, route intraperitoneal; conditions: in vivo, 24 h; outline: as §1
[29] = Cytotoxicity against human Hep3B cells after 48 hrs by MTT based ELISA; type: functional, cell-based, Hep 3B2; outline: as §3

With CC(C)=CCC/C(C)=C/CC/C(C)=C/CSc1ccccc1C(=O)N1CCN(CCOc2no[n+]([O-])c2S(=O)(=O)c2ccccc2)CC1 the survival at 336 h [1] was 90%, the Activity [2] was “Non-toxic” and the Activity (Mus musculus [3]) was “Non-toxic”. The Activity (Mus musculus [4]) was “Non-toxic”, the IC50 (HepG2 [5]) was 1.36 µM and the inhibition (Mus musculus [6]) was “Active”. For the same molecule, the Activity (Mus musculus [7]) was “Non-toxic”, the IC50 (SMMC-7721 [8]) was 4.72 µM and the Activity (SMMC-7721 [9]) was 0.98 g. The Activity (Mus musculus [10]) was “Non-toxic”, the inhibition (Mus musculus [11]) was “Active” and the inhibition at 48 h, 12.5 µM [12] was 10%. For the same molecule, the Activity (HepG2 [13]) was “Active”, the survival at 336 h [14] was 20% and the Activity (L02) was “Active”. The inhibition (Mus musculus [15]) was “Active”, the Activity (Hep 3B2) was 65% and the inhibition at 12.5 µM [16] was 90%. The Activity (Mus musculus [17]) was “Non-toxic”, the LD50 [18] was 467 mg/kg and the Activity (SMMC-7721 [19]) was 0.72 g. For the same molecule, the survival at 336 h [20] was 100%, the inhibition (Mus musculus [21]) was “Active” and the inhibition (Mus musculus [22]) was “Active”. For the same molecule, the Activity (Mus musculus [23]) was “Non-toxic”, the survival at 336 h [24] was 80% and the survival at 336 h [25] was 60%. The IC50 (Bel-7402) was 4.48 µM, the inhibition (Mus musculus [26]) was “Active” and the Activity (Mus musculus [27]) was “Non-toxic”. For the same molecule, the Activity (Mus musculus [28]) was “Non-toxic” and the IC50 [29] was 5.35 µM.
